Data reported in ChEMBL document CHEMBL1123589, “Phenylpiperazine-based radiopharmaceuticals for brain imaging. 3. Synthesis and evaluation of radioiodinated 1-alkyl-4-phenylpiperazines” (J Med Chem, 1987).
“And” between values parts separate entries of the source, which are not always exact repeats. Equal entries are not always repeated.

How the values were obtained:
Details in all cases: in vivo
Canis familiaris [1] = assay: The biodistribution of the [131I]-labeled compound in dog (mass= 5.7 kg), 2 hr after intravenous injection was evaluated in brain (ID.kg/g); type: ADME, organism-based, Canis lupus familiaris
Procedure, shortened: (§1)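 One female dog (5.7 kg) premedicated im with acepromazine maleate, then anesthetized iv with sodium nembutal/saline (1:1). Given 1.0 mCi iv of ¹³¹I-labeled agent. Killed 2 h post-dose with iv nembutal. Tissues excised, weighed and counted; blood, fat and muscle masses estimated as 7.5%, 27.5% and 40% of body weight. Expressed as % ID/organ and % ID·kg/g.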

Canis familiaris [2] = assay: The biodistribution of the [131I]-labeled compound in dog (mass= 5.7 kg), 2 hr after intravenous injection was evaluated in cortex; type: ADME, organism-based, Canis lupus familiaris; procedure, shortened: as §1
Canis familiaris [3] = assay: The biodistribution of the [131I]-labeled compound in dog (mass= 5.7 kg), 2 hr after intravenous injection was evaluated in cortex (ID.kg/g); type: ADME, organism-based, Canis lupus familiaris; procedure, shortened: as §1
Canis familiaris [4] = assay: The biodistribution of the [131I]-labeled compound in dog (mass= 5.7 kg), 2 hr after intravenous injection was evaluated in fat (ID.kg/g); type: ADME, organism-based, Canis lupus familiaris, Adipose tissue; procedure, shortened: as §1
Rattus norvegicus [5] = assay: The biodistribution of the [125I]-labeled compound in rats after intravenous injection was evaluated in adrenal at 4.00 hrs; value ranges from 0.81-1.19 (ID.kg/g); type: ADME, organism-based
Procedure, shortened: (§2)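 Male Sprague-Dawley rats (250–300 g) under ether anesthesia were given an iv injection of no-carrier-added 125I-labelled agent (10–15 μCi in 0.1 mL saline). The agent was iodinated with chloramine-T in acetate buffer and purified by C-18 HPLC. Groups of N = 3 were killed at 0.25, 1 and 4 h. Blood and tissues were weighed and γ-counted. Values are % ID·kg/g, mean (range).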

Rattus norvegicus [6] = assay: The biodistribution of the [125I]-labeled compound in rats after intravenous injection was evaluated in blood at 0.25 hrs (ID.kg/g); type: ADME, organism-based; procedure, shortened: as §2
Rattus norvegicus [7] = assay: The biodistribution of the [125I]-labeled compound in rats after intravenous injection was evaluated in blood at 4.00 hrs (ID.kg/g); type: ADME, organism-based; procedure, shortened: as §2
Rattus norvegicus [8] = assay: The biodistribution of the [125I]-labeled compound in rats after intravenous injection was evaluated in thyroid at 1.00 hrs; value ranges from 1.69-2.41 (ID.kg/g); type: ADME, organism-based, Thyroid gland
Procedure, shortened: (§3)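 Male Sprague-Dawley rats (250–300 g) under ether anesthesia given iv 0.1 mL saline containing 10–15 μCi of NCA ¹²⁵I-labeled agent (chloramine-T iodination, HPLC-purified). Groups of 3 killed at 0.25, 1 and 4 h. Blood and tissues excised, weighed and γ-counted. Values are mean (range) of % injected dose × body mass (kg) per gram of tissue.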

Rattus norvegicus [9] = assay: The biodistribution of the [125I]-labeled compound in rats after intravenous injection was evaluated in heart at 1.00 hrs; value ranges from 0.26-0.37 (ID.kg/g); type: ADME, organism-based
Procedure, shortened: (§4)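 Male Sprague-Dawley rats (250–300 g), under ether anesthesia, given 10–15 μCi of the NCA ¹²⁵I-labeled agent iv in 0.1 mL saline. Groups of N = 3 were killed at 0.25, 1 or 4 h. Blood and tissues were removed, weighed and counted in a γ-well scintillation counter. Values are mean % ID·kg/g (range).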

Rattus norvegicus [10] = assay: The biodistribution of the [125I]-labeled compound in rats after intravenous injection was evaluated in lung at 4.00 hrs; value ranges from 0.45-0.67 (ID.kg/g); type: ADME, organism-based; procedure, shortened: as §4
Rattus norvegicus [11] = assay: The biodistribution of the [125I]-labeled compound in rats after intravenous injection was evaluated in muscle at 0.25 hrs (ID.kg/g); type: ADME, organism-based, Muscle tissue; procedure, shortened: as §3
Rattus norvegicus [12] = assay: The biodistribution of the [125I]-labeled compound in rats after intravenous injection was evaluated in muscle at 4.00 hrs; value ranges from 0.03-0.04 (ID.kg/g); type: ADME, organism-based, Muscle tissue; procedure, shortened: as §3
Canis familiaris [13] = assay: The biodistribution of the [131I]-labeled compound in dog (mass= 5.7 kg), 2 hr after intravenous injection was evaluated in heart (ID.kg/g); type: ADME, organism-based, Canis lupus familiaris; procedure, shortened: as §1
Canis familiaris [14] = assay: The biodistribution of the [131I]-labeled compound in dog (mass= 5.7 kg), 2 hr after intravenous injection was evaluated in kidney; type: ADME, organism-based, Canis lupus familiaris; procedure, shortened: as §1
Canis familiaris [15] = assay: The biodistribution of the [131I]-labeled compound in dog (mass= 5.7 kg), 2 hr after intravenous injection was evaluated in kidney (ID.kg/g); type: ADME, organism-based, Canis lupus familiaris; procedure, shortened: as §1
Canis familiaris [16] = assay: The biodistribution of the [131I]-labeled compound in dog (mass= 5.7 kg), 2 hr after intravenous injection was evaluated in thyroid (ID.kg/g); type: ADME, organism-based, Canis lupus familiaris, Thyroid gland; procedure, shortened: as §1
Rattus norvegicus [17] = assay: The biodistribution of the [125I]-labeled compound in rats after intravenous injection was evaluated in thyroid at 4.00 hrs; value ranges from 4.85-5.46 (ID.kg/g); type: ADME, organism-based, Thyroid gland; procedure, shortened: as §3
Canis familiaris [18] = assay: The biodistribution of the [131I]-labeled compound in dog (mass= 5.7 kg), 2 hr after intravenous injection was evaluated in blood (ID.kg/g); type: ADME, organism-based, Canis lupus familiaris; procedure, shortened: as §1
Rattus norvegicus [19] = assay: The biodistribution of the [125I]-labeled compound in rats after intravenous injection was evaluated in thyroid at 0.25 hrs; value ranges from 3.39-4.05 (ID.kg/g); type: ADME, organism-based, Thyroid gland; procedure, shortened: as §3
Rattus norvegicus [20] = assay: The biodistribution of the [125I]-labeled compound in rats after intravenous injection was evaluated in brain at 4.00 hrs; value ranges from 0.25-0.41 (ID.kg/g); type: ADME, organism-based; procedure, shortened: as §2
Rattus norvegicus [21] = assay: The biodistribution of the [125I]-labeled compound in rats after intravenous injection was evaluated in fat at 0.25 hr; value ranges from 0.03-0.05 (ID.kg/g); type: ADME, organism-based, Adipose tissue; procedure, shortened: as §2
Rattus norvegicus [22] = assay: The biodistribution of the [125I]-labeled compound in rats after intravenous injection was evaluated in fat at 1.00 hrs (ID.kg/g); type: ADME, organism-based, Adipose tissue; procedure, shortened: as §2
Rattus norvegicus [23] = assay: The biodistribution of the [125I]-labeled compound in rats after intravenous injection was evaluated in brain at 0.25 hrs; value ranges from 0.32-0.38 (ID.kg/g); type: ADME, organism-based; procedure, shortened: as §2
Rattus norvegicus [24] = assay: The biodistribution of the [125I]-labeled compound in rats after intravenous injection was evaluated in fat at 4.00 hrs (ID.kg/g); type: ADME, organism-based, Adipose tissue; procedure, shortened: as §2
Rattus norvegicus [25] = assay: The biodistribution of the [125I]-labeled compound in rats after intravenous injection was evaluated in liver at 4.00 hrs; value ranges from 0.40-0.52 (ID.kg/g); type: ADME, organism-based; procedure, shortened: as §4
Rattus norvegicus [26] = assay: The biodistribution of the [125I]-labeled compound in rats after intravenous injection was evaluated in lung at 0.25 hrs; value ranges from 0.81-1.16 (ID.kg/g); type: ADME, organism-based; procedure, shortened: as §4
Rattus norvegicus [27] = assay: The biodistribution of the [125I]-labeled compound in rats after intravenous injection was evaluated in lung at 1.00 hrs; value ranges from 1.20-1.42( ID.kg/g); type: ADME, organism-based; procedure, shortened: as §4
Rattus norvegicus [28] = assay: The biodistribution of the [125I]-labeled compound in rats after intravenous injection was evaluated in kidney at 0.25 hr; value ranges from 0.48-0.58 (ID.kg/g); type: ADME, organism-based; procedure, shortened: as §4
Canis familiaris [29] = assay: The biodistribution of the [131I]-labeled compound in dog (mass= 5.7 kg), 2 hr after intravenous injection was evaluated in cerebellum; type: ADME, organism-based, Canis lupus familiaris; procedure, shortened: as §1
Rattus norvegicus [30] = assay: The biodistribution of the [125I]-labeled compound in rats after intravenous injection was evaluated in muscle at 1.00 hrs (ID.kg/g); type: ADME, organism-based, Muscle tissue; procedure, shortened: as §3
Rattus norvegicus [31] = assay: The biodistribution of the [125I]-labeled compound in rats after intravenous injection was evaluated in liver at 1.00 hrs; value ranges from 0.19-0.24 (ID.kg/g); type: ADME, organism-based; procedure, shortened: as §4

CCCCN1CCN(c2ccc(I)cc2)CC1
Biodistribution (Canis familiaris [1]): 1.824% and 0.165%
Biodistribution (Canis familiaris [2]): 0.1%
Biodistribution (Canis familiaris [3]): 0.171%
Biodistribution (Canis familiaris [4]): 9.41% and 0.034%
Biodistribution (Rattus norvegicus [5]): 1.19%
Biodistribution (Rattus norvegicus [6]): 0.01 % ID·kg/g
Biodistribution (Rattus norvegicus [7]): 0.01 % ID·kg/g
Biodistribution (Rattus norvegicus [8]): 2.41%
Biodistribution (Rattus norvegicus [9]): 0.37%
Biodistribution (Rattus norvegicus [10]): 0.67%
Biodistribution (Rattus norvegicus [11]): 0.03 % ID·kg/g
Biodistribution (Rattus norvegicus [12]): 0.04%
Biodistribution (Canis familiaris [13]): 0.85%
Biodistribution (Canis familiaris [14]): 0.88%
Biodistribution (Canis familiaris [15]): 0.182%
Biodistribution (Canis familiaris [16]): 0.032% and 0.342%
Biodistribution (Rattus norvegicus [17]): 5.46%
Biodistribution (Canis familiaris [18]): 1.072% and 0.148%
Biodistribution (Rattus norvegicus [19]): 4.05%
Biodistribution (Rattus norvegicus [20]): 0.41%
Biodistribution (Rattus norvegicus [21]): 0.05%
Biodistribution (Rattus norvegicus [22]): 0.01 % ID·kg/g
Biodistribution (Rattus norvegicus [23]): 0.38%
Biodistribution (Rattus norvegicus [24]): 0.02%
Biodistribution (Rattus norvegicus [25]): 0.52%
Biodistribution (Rattus norvegicus [26]): 1.16%
Biodistribution (Rattus norvegicus [27]): 1.42%
Biodistribution (Rattus norvegicus [28]): 0.58%
Biodistribution (Canis familiaris [29]): 1.571%
Biodistribution (Rattus norvegicus [30]): 0.04 %ID·kg/g
Biodistribution (Rattus norvegicus [31]): 0.24%
